# Active and inactive are the calls of the source.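 How the source made its calls, unless noted: active means inhibition of the reporter signal at or above 50%; inactive means inhibition below 50%.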
# How the values were obtained:
# [1] = inhibitors of TNFa-induced NFkB p65 translocation, primary screen, imaging, HUVEC, MLSMR starter and 10KST1 sets (AID 438;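 active means inhibition above 20% together with a positive visual image hit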;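 further: compound added about 3h40 before a 20 min TNFalpha stimulation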;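 on inhibition: signal is the nuclear over cytoplasmic p65 intensity ratio per well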); conditions: HUVEC TNFa-induced p65 nuclear translocation; cell count: measured here: nuclei count (cytotoxicity indicator), at 2.08 µM; inhibition: at 2 µM, stronger effect = higher value, 0% TNFa-plus-vehicle, 100% no-TNFa wells
# [2] = inhibitors of mutant huntingtin aggregation, primary screen, imaging, exon1htt(103Q)mCFP cells, high-content imaging (AID 483;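 active means visual image review flags a hit and inhibition of aggregation exceeds 20%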;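 further: compound exposure lasted 3 days before fixation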;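 on nuclei count: percent of the per-plate median nuclei count of sample wells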); conditions: exon1htt(103Q)mCFP cell line, aggregate imaging, at 2 µM; inhibition of aggregation: stronger effect = higher value; nuclei count: measured here: cell count, toxicity
# [3] = inhibitors of E-selectin induction by TNFa, primary screen, imaging, HUVEC, immunofluorescence, MLSMR starter and 10KST1 sets (AID 487;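 active means visually confirmed hit in the image check and inhibition above 20%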;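 on inhibition: signal is fraction of cell area covered by stained E-selectin grains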;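 on nuclei count: 100% = median nuclei count of all wells on the same plate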); conditions: HUVEC TNFalpha-induced E-selectin immunofluorescence imaging, at 2 µM; inhibition: stronger effect = higher value; nuclei count: measured here: cell number, toxicity
# [4] = biological target: Voltage-gated potassium channel subunit beta-2 (Rattus norvegicus) (UniProt P62483); test: KvBeta enzyme negative modulators, primary screen, biochemical, NADPH fluorescence (AID 622;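 active means fluorescence slope higher than the sample average by over 3 SD, cut at about -0.22 in these data, passing the limit was not always enough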;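 further: slope of raw intensity against log time taken from 70 to 1610 s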); conditions: recombinant KvBeta, 4-cyanobenzaldehyde reduction, at 10 µM, stronger effect = higher value
# Chain of Voltage-gated potassium channel subunit beta-2 (Rattus norvegicus) (P62483 whole entry, looked up): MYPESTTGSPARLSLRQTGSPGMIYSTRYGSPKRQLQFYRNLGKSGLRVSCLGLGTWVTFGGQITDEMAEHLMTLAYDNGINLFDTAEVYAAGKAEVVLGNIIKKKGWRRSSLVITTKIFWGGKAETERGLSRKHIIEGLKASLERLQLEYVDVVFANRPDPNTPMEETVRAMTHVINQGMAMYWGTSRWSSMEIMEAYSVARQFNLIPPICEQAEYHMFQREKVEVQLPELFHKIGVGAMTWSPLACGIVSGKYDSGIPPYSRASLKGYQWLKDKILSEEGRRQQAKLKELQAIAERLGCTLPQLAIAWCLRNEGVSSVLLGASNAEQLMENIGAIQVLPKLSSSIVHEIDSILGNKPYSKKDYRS
# [5] = biological target: Voltage-gated potassium channel subunit beta-2 (Rattus norvegicus) (UniProt P62483); test: KvBeta positive modulators, primary screen, biochemical, NADPH fluorescence (AID 623;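 active means NADPH fluorescence slope more negative than the mean of all samples by about 3 SD, 99.7% confidence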;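 further: fluorescence intensity change per second fitted from 20 to 320 s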); conditions: Recombinant KvBeta, NADPH fluorescence decrease slope, 10 min; at 10 µM; stronger effect = lower value
# [6] = biological target: Alpha-2C adrenergic receptor (Homo sapiens) (UniProt P18825); test: modulators of alpha2C/GIRK thallium flux, primary screen, cell-based, HEK293 alpha2C/GIRK1/2 (AID 624;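 active means fluorescence slope after compound addition differing from the mean of all screened samples at 99.7% confidence, in either direction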;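 further: slope of fluorescence ratio to pre-addition baseline per second over 15 to 24 s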); conditions: thallium flux BTC fluorescence, at 10 µM, actives lie on both sides
# Chain of Alpha-2C adrenergic receptor (Homo sapiens) (P18825 whole entry, looked up): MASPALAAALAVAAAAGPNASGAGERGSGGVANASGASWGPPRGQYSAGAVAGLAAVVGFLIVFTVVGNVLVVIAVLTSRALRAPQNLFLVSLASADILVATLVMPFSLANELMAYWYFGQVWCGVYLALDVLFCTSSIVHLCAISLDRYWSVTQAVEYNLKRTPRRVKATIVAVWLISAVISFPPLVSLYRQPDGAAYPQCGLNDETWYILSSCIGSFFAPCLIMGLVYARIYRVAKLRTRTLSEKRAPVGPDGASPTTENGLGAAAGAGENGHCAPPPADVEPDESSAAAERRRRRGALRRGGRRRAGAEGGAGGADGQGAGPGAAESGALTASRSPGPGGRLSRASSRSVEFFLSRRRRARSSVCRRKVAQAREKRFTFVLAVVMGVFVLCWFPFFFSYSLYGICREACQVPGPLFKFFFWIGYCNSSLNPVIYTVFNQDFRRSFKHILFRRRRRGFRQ
# [7] = inhibitors of larval lipid processing in zebrafish, primary screen, whole organism, PED6 fluorescence, gall bladder and intestine (AID 686;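 active means a full or partial loss of lipid-probe fluorescence in the fish gall bladder, intestine or both, judged by eye; inactive means no fluorescence loss, or compound toxic to the fish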;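 further: larvae 5 to 7 days old with five fish per well; signal comes from phospholipase A2 cleavage of quenched PED6 carried via bile; overnight exposure to compound and PED6 before scoring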); conditions: Zebrafish larvae PED6 lipid processing, fluorescence scoring; screened at 20 µM (by protocol)
# Summary of the method: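 system = live zebrafish larvae aged 5-7 days, whole organism | probe or stimulus = ingested quenched lipid PED6 at 100 nM | doses = 20 µM single dose | timing = overnight exposure | detection = fluorescence microscopy with visual scoring of gall bladder and intestine | read-out = visual per-well fluorescence inhibition score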
# [8] = inhibitors of Sendai virus-induced IRF3 signaling, primary screen, TLR/RLR signaling modifier project, cell-based, Sendai virus stimulus, luciferase, 10K MLSCN set (AID 602276;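 active means inhibition at or above 50% at 10 µM; inactive means inhibition below 50%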;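 further: firefly luciferase from ISG56 promoter only with Renilla not read in this screen; 0% = Sendai virus plus DMSO and 100% = medium plus DMSO without virus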); conditions: HEK293 RL24 IRF3 luciferase reporter, at 10 µM, stronger effect = higher value
# [9] = inhibitors of poly I:C-induced TLR3 signaling, primary screen, cell-based, poly I:C stimulus, luciferase, 10K MLSCN set (AID 602277); conditions: HEK293-TLR3 RL24 IRF3 luciferase reporter, at 10 µM, stronger effect = higher value
SMILES,cell count [1],inhibition [1],inhibition of aggregation [2],nuclei count [2],inhibition [3],nuclei count [3],fluorescence slope [4],NADPH fluorescence slope [5],slope [6],outcome [7],inhibition [8],inhibition [9]
CC(C)(C)NC(=O)CN(Cc1cccs1)C(=O)c1csnn1,570,12.9% (inactive),34.6% (active),85%,20.6% (inactive),89.9%,-0.431 (inactive),-4.2e-05 (inactive),0.00455 (inactive),inactive,11.9% (inactive),16.1% (inactive)
O=S(=O)(c1cccc2c(S(=O)(=O)N3CCCC3)cccc12)N1CCCC1,250,-13.4% (inactive),-7.2% (inactive),118%,-17.4% (inactive),88.6%,-0.355 (inactive),6.6e-06 (inactive),0.00452 (inactive),inactive,18.2% (inactive),21.9% (inactive)
O=C(COc1ccc(S(=O)(=O)NC2CCCCC2)cc1)NCc1ccccn1,400,-5.1% (inactive),-2.7% (inactive),101%,-8.3% (inactive),107%,-0.401 (inactive),-1.8e-06 (inactive),0.00588 (inactive),inactive,-5.78% (inactive),1.29% (inactive)
CCOC(=O)N1CCN(C(=O)c2cnn(-c3ccccc3)c2NC(=O)c2ccccc2F)CC1,397,12.1% (inactive),1.7% (inactive),117%,-69.8% (inactive),106%,-0.34 (inactive),-3.7e-05 (inactive),0.00614 (inactive),inactive,16% (inactive),17.2% (inactive)
N#Cc1ccc(CSc2nnc(-c3ccccn3)n2-c2ccccc2)cc1,363,5.8% (inactive),10.4% (inactive),91.3%,-10.3% (inactive),112%,-0.426 (inactive),-1.1e-05 (inactive),0.00569 (inactive),active; weak signal in gallbladder and intestine,11.1% (inactive),9.06% (inactive)
CCc1ccccc1N1C(=O)C2CC(C)=C(C)CC2C1=O (centres undefined),500,5.5% (inactive),18.2% (inactive),92.1%,-355% (inactive),124%,-0.368 (inactive),-5.9e-05 (inactive),0.00511 (inactive),inactive,10.5% (inactive),4.14% (inactive)
COc1ccc(S(=O)(=O)NCCSCc2ccco2)cc1Cl,362,4.4% (inactive),13% (inactive),94%,13.2% (inactive),108%,-0.424 (inactive),-6.4e-06 (inactive),0.00484 (inactive),inactive,20.4% (inactive),19.9% (inactive)
COc1ccccc1NC(=O)NC(N)=O,580,0.5% (inactive),-22.8% (inactive),104%,-36.1% (inactive),115%,-0.386 (inactive),4.8e-06 (inactive),0.00503 (inactive),inactive,2.43% (inactive),1.16% (inactive)
CCOC(=O)c1ccc(CNC(=O)C(Cc2c[nH]c3ccccc23)NC(C)=O)o1 (centres undefined),444,-0.3% (inactive),-11.1% (inactive),122%,-52.8% (inactive),167%,-0.369 (inactive),-4.9e-06 (inactive),0.00652 (inactive),inactive,17% (inactive),29.3% (inactive)
COCCCN1C(=O)C(O)=C(C(C)=O)C1c1ccccn1 (centres undefined),686,-1.7% (inactive),-2% (inactive),116%,-38.3% (inactive),116%,-0.399 (inactive),-6.2e-05 (inactive),0.00486 (inactive),active; weak signal in gallbladder only,12.4% (inactive),14.4% (inactive)
COC(=O)c1ccc(CSc2nc3ccccc3s2)o1,483,-6.3% (inactive),-4% (inactive),126%,-0.4% (inactive),104%,-0.47 (inactive),-1.1e-05 (inactive),0.00436 (inactive),inactive,-35.6% (inactive),-50.2% (inactive)
CCOC(=O)CC(=O)CSc1nc(-c2cccnc2)ccc1C#N,908,11.4% (inactive),-23.5% (inactive),87.2%,-90.5% (inactive),128%,-0.0463 (active),-1.8e-05 (inactive),0.013 (active),inactive,-15.8% (inactive),-33.1% (inactive)
Cc1cnc(C(=O)Nc2ccccc2-n2cccc2)cn1,426,6% (inactive),-9.1% (inactive),107%,-157% (inactive),115%,-0.379 (inactive),-5.7e-05 (inactive),0.00535 (inactive),inactive,-12.6% (inactive),0.535% (inactive)
COc1ccc(C(NC(C)=O)c2ccc3cccnc3c2O)c(OC)c1 (centres undefined),444,2.1% (inactive),-3% (inactive),90.6%,23.6% (inactive),111%,-0.37 (inactive),-5.8e-05 (inactive),0.00602 (inactive),inactive,-12.8% (inactive),61.9% (active)
CN(Cc1ccc(-n2cccn2)cc1)C(=O)c1cnn2c1NC(c1ccco1)CC2C(F)(F)F (centres undefined),326,9.3% (inactive),-30.3% (inactive),115%,-100% (inactive),120%,-0.509 (inactive),-4e-05 (inactive),0.00457 (inactive),inactive,8.13% (inactive),5.75% (inactive)
Cc1onc(-c2ccccc2)c1C(=O)NCc1cccnc1,272,-15.4% (inactive),-24.1% (inactive),120%,-22.8% (inactive),112%,-0.385 (inactive),-6.1e-05 (inactive),0.00521 (inactive),inactive,6.6% (inactive),8.85% (inactive)
CCC(c1nnc(SCC(=O)Nc2ccc(C(=O)Nc3ccccc3OC)cc2)o1)N(C)C (centres undefined),464,2.9% (inactive),-11.7% (inactive),102%,-70.6% (inactive),90.3%,-0.442 (inactive),-7.1e-06 (inactive),0.00416 (inactive),inactive,-5.51% (inactive),98.3% (active)
O=C1c2ccccc2NC(c2cccc(F)c2)N1Cc1ccco1 (centres undefined),586,-32.4% (inactive),10.2% (inactive),106%,-0.5% (inactive),107%,-0.308 (inactive),-2.7e-05 (inactive),0.00344 (inactive),inactive,16.4% (inactive),17.8% (inactive)
O=C(CSc1nnnn1-c1ccccc1)Nc1ccc(Cl)cc1,561,-0.2% (inactive),17.5% (inactive),108%,-73.4% (inactive),67.8%,-0.377 (inactive),4e-06 (inactive),0.00622 (inactive),inactive,-14.3% (inactive),-15.3% (inactive)
CCN(CC)c1ccc(C(=O)n2cnc3ccccc32)cc1,461,12.1% (inactive),7.1% (inactive),95.4%,-306% (inactive),128%,-0.284 (inactive),-3.9e-05 (inactive),0.00386 (inactive),inactive,25.3% (inactive),-37.1% (inactive)
CC(=O)Nc1ccc(NC(=O)Cn2cnc3c(cnn3C(C)(C)C)c2=O)cc1,586,-3.3% (inactive),8.4% (inactive),104%,0.5% (inactive),111%,-0.37 (inactive),-4e-05 (inactive),0.00604 (inactive),inactive,2.03% (inactive),2.5% (inactive)
Cc1nc2ccccc2c(=O)n1NC(=O)Nc1ccccc1,592,0% (inactive),17.7% (inactive),83.8%,-41.3% (inactive),97.5%,-0.359 (inactive),-2.7e-05 (inactive),0.00703 (inactive),inactive,12.6% (inactive),-4.39% (inactive)
COc1ccc(C/C(O)=C(\C#N)c2nc3ccccc3s2)cc1,783,-1.1% (inactive),2.2% (inactive),98.5%,-15.3% (inactive),111%,-0.378 (inactive),-3.1e-05 (inactive),0.0036 (inactive),inactive; toxic,0.322% (inactive),6.03% (inactive)
COc1cc(C(=O)N(C)c2nnc(-c3cccnc3)s2)cc(OC)c1OC,646,-5.5% (inactive),0.4% (inactive),99.2%,3.6% (inactive),103%,-0.5 (inactive),1.3e-05 (inactive),0.00473 (inactive),inactive,-9.5% (inactive),-1.29% (inactive)
CC(OC(=O)c1ccco1)C(=O)NCc1cccs1 (centres undefined),609,-4.4% (inactive),7.4% (inactive),83%,-95.9% (inactive),113%,-0.444 (inactive),-6e-05 (inactive),0.00449 (inactive),inactive,17.9% (inactive),25.3% (inactive)
O=C1NC(=O)C(CC(=O)N(c2ccccc2)C2(C(=O)NC3CCCC3)CCCCC2)N1 (centres undefined),384,-1.1% (inactive),25.6% (inactive),83.3%,-24.5% (inactive),108%,-0.391 (inactive),-1.3e-05 (inactive),0.00517 (inactive),inactive,14.9% (inactive),11.4% (inactive)
CSc1ncc(Cl)c(C(=O)Nc2ccc(S(=O)(=O)N3CCOCC3)cc2)n1,288,-0.8% (inactive),-8.6% (inactive),101%,2.7% (inactive),131%,-0.433 (inactive),-5.7e-05 (inactive),0.00479 (inactive),inactive,4.78% (inactive),0.446% (inactive)
